In the library only some 1.5% were active in any assay of this set; here they are far more common.
Cneo AK release: Cryptococcus neoformans lysis via adenylate kinase release. 360,000 tested, 0.2% active. C. neoformans lysis, adenylate kinase release luminescence, 4 h; normalised: neutral wells 0, clomiphene wells 100. lysis activity, % at 15 µM;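 active means mean lysis activity across replicates of at least 80%, whatever share of replicates individually reach that level; inactive means mean lysis activity below 80%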
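Material – Cryptococcus neoformans yeast cells · Quantity – 5 × 10^6 yeast cells/mL · Buffer or medium – YPD medium · Compound – single dose · Timing – 4 h static compound exposure, 37 °C, read 1 h post-reagent · Signal – adenylate kinase release luminescence · Read-out basis – lysis from increased AK signal · Benchmarks – Clomiphene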
MITF act: increases MITF-driven TRPM1 promoter luciferase signal; SK-MEL-5 TRPM1-promoter luciferase, 24 h; % of positive control, neutral wells = 0; activation, % at 12.5 µM; 300,000 tested, 0.75% active; AID 588334;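 active means mean activation of at least 80% with every replicate also reaching 80%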;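 further: 0% = neutral control wells and 100% = parthenolide positive control wells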
Wnt bcat act: Wnt/beta-catenin pathway activation; Wnt/beta-catenin reporter cell assay, activator, plate reader; activation, % at 9.35 µM; 300,000 tested, 1.2% active; AID 743398; in the data active means activation above about 30%, passing the limit was not always enough;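 further: 0% = neutral control wells and 100% = positive control wells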
PGC1a acetyl inh: PGC1a acetylation modulation, inhibitor mode. U2OS PGC1a acetylation, AlphaScreen anti-acetyl-lysine; with virally co-expressed GCN5 acetyltransferase. inhibition, % at 15.6 µM. 350,000 tested, 0.17% active. AID 651687;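 active means every replicate shows inhibition of at least 40%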;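 further: 0% = neutral control wells and 100% = positive control wells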
* marks the source's active call; other numbers are inactive results; nt = no result given; ! = a repeat was not active.

SMILES	Cneo AK release	MITF act	Wnt bcat act	PGC1a acetyl inh
CC1=CC(=C2C(=O)NC(=S)NC2=O)C=C(C(F)(F)F)N1Cc1ccccc1	nt	-21.9	-3.5	87.5*
O=C(Cc1cccnc1)N1CCCCN2[C@H](C1)[C@H](c1ccc(C#CC3CC3)cc1)[C@@H]2CO	1.1	nt	nt	0.5
Cc1ccc(-c2nn(Cc3ccccc3)cc2C=O)cc1	nt	43.6	55.2*	nt
O=C1NC2C(=CC(O)C(O)C2O)c2cc3c(cc21)OCO3 (stereo unspecified)	nt	-68.5	-5.6	85.4*
O=C(Cn1cc(C(=O)c2ccccc2F)c2ccccc21)NCc1ccco1	0.0	-10.9	nt	-1.6
COc1cccc(OCc2cc(C(=O)N3C[C@H]4C[C@@H](C3)c3cccc(=O)n3C4)no2)c1	-3.0	100.7*	27.8	15.9
O=[N+]([O-])c1ccc(N2CCOCC2)c2c1no[n+]2[O-]	-5.8	nt	-10.0	83.9*
COC(=O)[C@@H]1[C@@H](CO)[C@@H]2Cn3c(ccc(C4=CCCCC4)c3=O)[C@H]1N2Cc1cccnc1	-0.7	nt	nt	-5.8
Cc1cc(C(=O)N=Nc2c(O)n(C)c3ccccc23)c(C)o1	-5.8	87.0*	nt	nt
O=c1[nH]c(CN2CC=C(c3ccccc3)CC2)nc2scc(-c3ccccc3)c12	nt	-0.4	1.1	-7.3
CC(=O)OCC12CC(OC(=O)CC(C)C)C(C)=CC1OC1C(O)C(OC(C)=O)C2(C)C12CO2 (stereo unspecified)	nt	nt	-9.6	73.6*
Cc1cc(C(=O)OCC(=O)Nc2ccc(F)cc2F)c(C)n1C1CC1	-4.1	9.2	-1.3	nt
O=C1c2ccccc2-c2cccc3cccc1c23	1.3	36.0	16.1	7.5
Cn1c(=O)oc(=O)c2ccccc21	3.2	-8.4	-1.8	-24.7
O=C(O)[C@H]1[C@H](CO)[C@H]2Cn3c(ccc(-c4ccncc4)c3=O)[C@@H]1N2S(=O)(=O)c1ccccc1F	6.6	nt	nt	nt
CC1=CC(=C2C(=O)NC(=O)NC2=O)C=C(C(F)(F)F)N1Cc1ccccc1	nt	-9.3	nt	nt
CCCC#Cc1ccc([C@@H]2[C@@H](CO)N3CCCCN(C(=O)Cc4ccccn4)C[C@@H]23)cc1	53.5	nt	nt	9.4
c1ccc(Nc2ccc3ccccc3c2)cc1	-4.5	94.9*	-0.1	-9.2
O=C1CNC[C@@H]2[C@H](c3ccc(Br)cc3)[C@H](CO)N12	nt	nt	nt	-0.3
O=C1c2ccccc2-c2cc3ccccc3cc21	nt	33.0	46.0*	2.6
O=C1CN=C(c2cc([N+](=O)[O-])ccc2Cl)c2cc([N+](=O)[O-])ccc2N1	-1.7	nt	46.8*	-31.1
CC(C)(O)/C=C/C(=O)[C@](C)(O)C1[C@H](O)C[C@@]2(C)C3CC=C4C(C[C@H](O)[C@@H](O)C4(C)C)[C@]3(C)C(=O)C[C@]12C (stereo partly specified)	-1.7	-69.4	nt	64.5*
O=C(O)[C@@H]1[C@@H](CO)[C@@H]2Cn3c(ccc(-c4ccncc4)c3=O)[C@H]1N2C(=O)C1CCCCC1	5.9	nt	nt	nt
C[C@@H]1O[C@@H](O[C@H]2C[C@@H](O)[C@]3(CO)[C@H]4[C@H](O)C[C@]5(C)[C@@H](C6=CC(=O)OC6)CC[C@]5(O)[C@@H]4CC[C@]3(O)C2)[C@H](O)[C@H](O)[C@H]1O	-2.4	-69.7	nt	82.8*
O=C(Cc1ccccn1)N1CCCCN2[C@H](C1)[C@@H](c1ccc(C#Cc3ccccc3)cc1)[C@@H]2CO	-0.1	nt	nt	7.3
SMILES	Cneo AK release	MITF act	Wnt bcat act	PGC1a acetyl inh
CC/C(=N\Nc1ccccc1)c1c(O)[nH]c(=O)[nH]c1=O	0.3	nt	4.1	3.2
O=[N+]([O-])c1ccc(N2CCOCC2)c2cccnc12	-1.9	-11.2	-0.7	nt
C[C@]12CC[C@H]3[C@@H](CCC4=CC(=O)CC[C@@]43C)[C@@H]1CC[C@@H]2O	-3.2	-25.0	33.3*!	-13.3
COC(=O)[C@@H]1[C@@H](CO)[C@@H]2Cn3c(ccc(-c4ccccc4F)c3=O)[C@H]1N2CC1CCCC1	-2.7	nt	nt	nt
Oc1cc(O)cc(/C=C/c2ccc(O)cc2O)c1	-5.5	94.3*	nt	-4.1
CC1=NN(c2ccccc2)C(=O)/C1=C/c1c(O)[nH]c(=O)[nH]c1=O	1.7	2.2	7.3	49.1*
COC(=O)[C@H]1[C@H](CO)[C@H]2Cn3c(ccc(-c4cccc(OC)c4)c3=O)[C@@H]1N2CC1CC1	-2.6	nt	nt	nt
COc1ccc(C[C@H]2NC[C@H](O)[C@H]2OC(C)=O)cc1	-6.0	-81.0	-30.1	89.8*
C[C@]12CC[C@H]3[C@@H](CC[C@]4(O)C[C@@H](O)CC[C@]34C=O)[C@@]1(O)CC[C@@H]2C1=CC(=O)OC1	-1.5	-85.5	-5.1	96.4*
O=C1NC2C(=CC(O)C(O)C2O)c2cc3c(c(O)c21)OCO3 (stereo unspecified)	nt	nt	-25.5	62.7*
CN(C)C(=O)Oc1ccc2c(c1)O/C(=C\c1ccc(Cl)cc1)C2=O	0.5	103.7*	8.9	-5.1
CC(=O)OC1CC2(O)C3CCC4CC(O)CCC4(C)C3CCC2(C)C1C1=CC(=O)OC1 (stereo unspecified)	nt	nt	-2.0	65.3*
CCOc1ccccc1N=C1SCCCN1C	-2.3	3.3	4.3	96.6*
CN(C)C(=O)Oc1ccc2c(c1)O/C(=C\c1cccc(Cl)c1)C2=O	-0.1	64.5	4.1	-4.9
CC(C)(C)C(=O)c1cn(CC(=O)NCc2ccco2)c2ccccc12	nt	84.8*	-1.3	-4.3
CN(C)CC#Cc1ccc([C@@H]2[C@H](CO)N3CCCCN(C(=O)Cc4ccccn4)C[C@@H]23)cc1	-0.2	nt	nt	9.8
CC/C(=N\NC(N)=O)c1c(O)[nH]c(=O)[nH]c1=O	nt	-1.5	73.6*	nt
COC(=O)[C@@H]1[C@@H](C(=O)OC)C2(c3ccccc3-c3ccccc32)N(c2ccc(Cl)cc2)N1C#N	6.5	-93.0	nt	76.6*
CN1C2CCC1/C(=C/c1ccccn1)C(=O)/C2=C\c1ccccn1	-9.5	-96.6	-12.2	77.7*
O=c1[nH]c(CN2CC=C(c3ccccc3)CC2)nc2cc(C(F)(F)F)ccc12	87.7*	1.9	nt	0.0
CN(C)C(=O)[C@H]1[C@H](CO)[C@H]2Cn3c(cccc3=O)[C@@H]1N2CC1CC1	0.0	nt	nt	nt
CC=Cc1ccc2n(c1=O)C[C@H]1[C@H](CO)[C@@H](C(=O)N(C)C)[C@@H]2N1C (mixture of isomers)	35.5	nt	nt	nt
COC(=O)[C@H]1[C@H](CO)[C@H]2Cn3c(ccc(C4=CCCCC4)c3=O)[C@@H]1N2CCc1ccccc1	2.3	nt	nt	nt
CC1(CCO)CC(C)(CCc2ccccc2)OO1 (stereo unspecified)	-1.5	nt	nt	-42.6
Cc1nn(CC(C)C)c(Cl)c1C(=O)NC1CCC(C)CC1 (stereo unspecified)	nt	95.6*	29.0	nt
Cc1cc(C(=O)OCC(=O)Nc2ccccc2F)c(C)n1C1CC1	-5.1	85.3*	9.4	nt
CC(=O)N1CCCSC1=Nc1ccccc1	nt	-1.9	0.4	nt
CN1C(=O)NC(=O)C(C)(C2=CCCCC2)C1=O (stereo unspecified)	-2.8	99.9*	0.1	8.7
CC=Cc1ccc2n(c1=O)C[C@@H]1[C@@H](CO)[C@H](C(=O)OC)[C@H]2N1CC1CC1 (mixture of isomers)	3.1	nt	nt	nt
Cc1nn(Cc2ccccc2Cl)c(Cl)c1C(=O)OCC(=O)NC(=O)NC1CCCCC1	nt	-2.9	3.1	nt
